According to ChEMBL document CHEMBL1123616, “Thromboxane synthase inhibitors. Synthesis and pharmacological activity of (R)-, (S)-, and (+/-)-2,2-dimethyl-6-[2-(1H-imidazol-1-yl)-1-[[(4-methoxyphenyl)- methoxy]methyl]ethoxy]hexanoic acids” (J Med Chem, 1987):
pIC50: −log10 of the molar value.

How the values were obtained:
Assay type in all cases: functional
[1] = system: Cavia porcellus; assay: Inhibition of Collagen-induced Thromboxane (TXB2) in guinea pig whole blood ex vivo by oral 30 mg/kg administration of test compound.
Method in brief: (§1)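 Male Dunkin-Hartley guinea pigs (300-350 g), fasted overnight, dosed orally by gavage in 50% PEG 400/50% carboxymethylcellulose vehicle. Pentobarbitone anaesthesia 10 min before bleed at 1 h post-dose. Aortic blood was taken into citrate and stirred at 37 °C. Collagen (10 μg/mL) was added and incubated 5 min, then stopped with indomethacin. Plasma TxB2 was measured by RIA and normalized to 5.0×10^8 platelets/mL. Groups of ≥4 animals.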

[2] = molecular target: T1, Thromboxane-A synthase (Homo sapiens, UniProt P24557); assay: Inhibition of Thromboxane B2 formation in collagen-stimulated human platelets in platelet rich plasma.
T1 sequence (P24557 whole entry): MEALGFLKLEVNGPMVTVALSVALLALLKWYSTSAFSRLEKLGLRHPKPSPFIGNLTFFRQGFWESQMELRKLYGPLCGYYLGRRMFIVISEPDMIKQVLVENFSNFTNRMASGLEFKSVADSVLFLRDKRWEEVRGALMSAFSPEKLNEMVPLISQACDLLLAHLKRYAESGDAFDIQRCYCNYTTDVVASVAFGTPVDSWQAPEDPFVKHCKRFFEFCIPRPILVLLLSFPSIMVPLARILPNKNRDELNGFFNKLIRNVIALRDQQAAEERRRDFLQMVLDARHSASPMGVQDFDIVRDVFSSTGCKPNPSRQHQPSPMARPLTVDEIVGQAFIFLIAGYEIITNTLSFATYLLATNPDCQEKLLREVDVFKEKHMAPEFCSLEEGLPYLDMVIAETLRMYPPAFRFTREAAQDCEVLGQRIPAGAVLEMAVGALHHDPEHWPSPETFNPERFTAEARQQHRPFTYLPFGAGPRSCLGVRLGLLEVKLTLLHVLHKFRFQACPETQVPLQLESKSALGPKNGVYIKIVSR

[3] = system: Cavia porcellus; assay: Inhibition of Collagen-induced serum Thromboxane (TXB2) in guinea pig whole blood ex vivo after 30 mg/kg oral administration of compound.; method in brief: as §1
[4] = system: Cavia porcellus; assay: Inhibition of Collagen-induced Thromboxane (TXB2) in guinea pig whole blood ex vivo after 1 hr of 30 mg/kg oral administration of compound.; method in brief: as §1
[5] = system: Cavia porcellus; assay: Inhibition of Collagen-induced Thromboxane (TXB2) in guinea pig whole blood ex vivo after 1 hr of 30 mg/kg oral administration of compound; method in brief: as §1
[6] = system: Cavia porcellus; assay: Dose-related effect was determined 1 hr after oral administration in guinea pig and expressed as ED50 value; method in brief: as §1
[7] = system: Cavia porcellus; assay: Inhibition of Collagen-induced serum Thromboxane (TXB2) generation in guinea pig whole blood ex vivo after 10 mg/kg oral administration of compound.; method in brief: as §1
[8] = system: Cavia porcellus; assay: Inhibition of Collagen-induced Thromboxane (TXB2) generation in guinea pig whole blood ex vivo by oral 10 mg/kg administration of test compound.; method in brief: as §1
[9] = system: Cavia porcellus; assay: Inhibition of Collagen-induced serum Thromboxane (TXB2) in guinea pig whole blood ex vivo after 10 mg/kg oral administration of compound.; method in brief: as §1
[10] = system: Cavia porcellus; assay: Inhibition of Collagen-induced Thromboxane (TXB2) in guinea pig whole blood ex vivo after 1 hr of 10 mg/kg oral administration of compound.; method in brief: as §1

Row | pIC50 [2] | Structure (SMILES) | Thromboxane B2 (TxB2) [1] [pg 0.1ml-1 500x10^3] | inhibition in vivo at 30 mg/kg [3] [%] | other results
1 | 4.75 | CCOC(=O)C(C)(C)CCCCOC(COCc1ccc(OC)cc1)Cn1ccnc1 (stereo unspecified) | 55 | 97 | ED50 [4]: 6.7 mg/kg
2 | 6.25 | COc1ccc(COCC(Cn2ccnc2)OCCCCCC(=O)O)cc1 (stereo unspecified) | 130 | 82 | ED50 [4]: 10.5 mg/kg
3 | 6.14 | COc1ccc(COCC(Cn2ccnc2)OCCCCC(=O)O)cc1 (stereo unspecified) | 1047 | 43 | –
4 | 6.92 | CCOC(=O)CCCCCOC(COCc1ccc(OC)cc1)Cn1ccnc1 (stereo unspecified) | 750 | 63 | ED50 [5]: 13.5 mg/kg
5 | 6.00 | CCOC(=O)CCCCCCC(COCc1ccc(OC)cc1)Cn1ccnc1 (stereo unspecified) | 683 | 53 | –
6 | 6.38 | COc1ccc(COC[C@@H](Cn2ccnc2)OCCCCC(C)(C)C(=O)O)cc1 | 572 | 71 | ED50 [4]: 12 mg/kg
7 | 7.44 | COc1ccc(COC[C@H](Cn2ccnc2)OCCCCC(C)(C)C(=O)O)cc1 | – | – | ED50 [6]: 1.4 mg/kg; inhibition in vivo at 10 mg/kg [7]: 95%; Thromboxane B2 (TxB2) [8]: 61.9 pg 0.1ml-1 500x10^3
8 | < 4.70 | COc1ccc(COCC(Cn2ccnc2)OCCCCCCC(C)(C)C(=O)O)cc1 (stereo unspecified) | – | – | –
9 | 5.72 | COc1ccc(COCC(Cn2ccnc2)OCCCCCCC(=O)O)cc1 (stereo unspecified) | 923 | 25 | –
10 | 5.08 | COc1ccc(COCC(Cn2ccnc2)OCCC/C=C/C(=O)O)cc1 (stereo unspecified) | 1302 | 4 | –
11 | 6.12 | CCOC(=O)CCCCOC(COCc1ccc(OC)cc1)Cn1ccnc1 (stereo unspecified) | 2018 | -11 | –
12 | 5.40 | CCOC(=O)CCCCCCOC(COCc1ccc(OC)cc1)Cn1ccnc1 (stereo unspecified) | 2720 | 33 | –
13 | 5.84 | COc1ccc(COCC(CCCCCCC(=O)O)Cn2ccnc2)cc1 (stereo unspecified) | 1620 | -18 | –
14 | 6.41 | CCOC(=O)CCC/C=C/CC(COCc1ccc(OC)cc1)Cn1ccnc1 (stereo unspecified) | 1265 | 23 | –
15 | 5.00 | CCOC(=O)/C=C/CCCOC(COCc1ccc(OC)cc1)Cn1ccnc1 (stereo unspecified) | – | – | –
16 | 6.92 | COc1ccc(COCC(Cn2ccnc2)OCCCCC(C)(C)C(=O)O)cc1 (racemic) | 153 | 87 | ED50 [4]: 3.4 mg/kg
17 | – | O=C(O)c1ccc(OCCn2ccnc2)cc1 [DAZOXIBEN] | 674 | 54 | ED50 [4]: 9.3 mg/kg
18 | – | COc1ccc2c(c1)c(CC(=O)O)c(C)n2C(=O)c1ccc(Cl)cc1 [INDOMETHACIN] | – | – | inhibition in vivo at 10 mg/kg [9]: 99%; ED50 at 10 mg/kg [10]: < 10 mg/kg; Thromboxane B2 (TxB2) [8]: 27 pg 0.1ml-1 500x10^3
